Screens (PubChem BioAssay)
Rows were chosen to be rich in hits. Some 4.8% of all compounds tested hit in one or more screens of this group.
Beta cell apopt: inhibitors of cytokine-induced beta cell apoptosis, primary screen, luminescence | hit rate 0.8% among 300,000 | INS-1E cytokine-induced death, ATP luminescence, 48 h; percent of positive-control rescue, neutral wells zero | protection from apoptosis, % (concentration not given with the values);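 active = Every replicate reaches about 75%, or at least half do and their mean reaches it too, limit read from the data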;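 note: 0% = cytokine-treated negative control wells and 100% = positive control rescue; higher means more ATP so stronger rescue from cytokine killing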
UPR CHOP act: activators of apoptotic CHOP UPR arm, primary screen, cell-based, CHO-CHOP luciferase reporter, luminescence, uHTS | UPR activation; percent of tunicamycin response over DMSO baseline | activation, % at 10 µM | hit rate 0.34% among 330,000 | AID 449763, 2010;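 active = at 10 µM dose, activation of 40% or more, normalized to positive control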;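 note: 100% = tunicamycin at 10 µg/mL and 0% = DMSO alone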
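Evaluation: % reporter activation, DMSO baseline versus tunicamycin full activation; System: CHO-CHOP luciferase reporter cell line; Input: 500 cells/well; Incubation: 6 h compound treatment, 37 °C; Measured by: Steady-Glo luciferase luminescence; Dosing: one dose, 10 µM in 0.5% DMSO; Buffer or medium: F12 medium, 10% FBS; Benchmarks: positive tunicamycin 10 µg/mL, negative DMSO alone.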
XBP1 UPR activ: activators of adaptive XBP1 UPR arm, primary screen, cell-based, CHO-XBP1 luciferase reporter, luminescence, uHTS; IRE1-XBP1 UPR activation; percent of tunicamycin response, DMSO as zero; activation, % at 20 µM; hit rate 0.33% among 330,000;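 active = versus positive control, 20 µM dose yields 30% or more activation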;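 note: 100% = tunicamycin at 10 µg/mL and 0% = DMSO only wells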
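Assay system: IRE1-XBP1 luciferase reporter CHO line. Input: 1000 cells/well. Buffer or medium: F12 with 10% serum. Doses: 20 µM, 1% DMSO. Times: overnight seeding at 37 °C, 6 h compound treatment at 37 °C. Technique: Steady-Glo luciferase glow luminescence, 10 min after reagent addition.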
CSC inhib: cancer stem cell viability inhibitors, primary screen, luminescence; cancer stem cell-like cells viability; inhibition, % at 7.5 µM; hit rate 1.1% among 300,000; AID 2717, 2010; in the data active = inhibition above about 75%; tested in HMLE shEcad cells
Mdm2-MdmX inh: inhibitors of human Mdm2-MdmX association, primary screen, cell-based, luminescence, split luciferase, SaOS-2, uHTS | SaOS-2 split-luciferase Mdm2/MdmX complementation | inhibition, % at 8 µM | AID 485346, 2010 | hit rate 3% among 330,000 | Protein Mdm4 (Homo sapiens) + E3 ubiquitin-protein ligase Mdm2 (Homo sapiens), …;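 active = inhibition of at least 50% at 8 µM in the primary screen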
Target sequence (O15151 whole entry, looked up): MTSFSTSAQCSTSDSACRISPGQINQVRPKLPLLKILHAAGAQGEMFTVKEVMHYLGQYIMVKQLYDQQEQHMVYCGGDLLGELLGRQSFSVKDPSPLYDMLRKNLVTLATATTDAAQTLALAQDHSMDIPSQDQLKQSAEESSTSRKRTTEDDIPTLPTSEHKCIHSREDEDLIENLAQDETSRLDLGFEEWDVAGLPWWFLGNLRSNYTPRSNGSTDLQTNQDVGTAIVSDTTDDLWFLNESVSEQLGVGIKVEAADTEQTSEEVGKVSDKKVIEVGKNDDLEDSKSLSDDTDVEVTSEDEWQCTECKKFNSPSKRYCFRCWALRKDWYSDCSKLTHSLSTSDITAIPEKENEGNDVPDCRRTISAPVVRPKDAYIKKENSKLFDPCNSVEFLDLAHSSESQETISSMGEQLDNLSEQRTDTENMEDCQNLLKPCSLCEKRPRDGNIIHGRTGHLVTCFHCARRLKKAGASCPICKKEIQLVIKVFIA
Target sequence (Q00987 whole entry, looked up): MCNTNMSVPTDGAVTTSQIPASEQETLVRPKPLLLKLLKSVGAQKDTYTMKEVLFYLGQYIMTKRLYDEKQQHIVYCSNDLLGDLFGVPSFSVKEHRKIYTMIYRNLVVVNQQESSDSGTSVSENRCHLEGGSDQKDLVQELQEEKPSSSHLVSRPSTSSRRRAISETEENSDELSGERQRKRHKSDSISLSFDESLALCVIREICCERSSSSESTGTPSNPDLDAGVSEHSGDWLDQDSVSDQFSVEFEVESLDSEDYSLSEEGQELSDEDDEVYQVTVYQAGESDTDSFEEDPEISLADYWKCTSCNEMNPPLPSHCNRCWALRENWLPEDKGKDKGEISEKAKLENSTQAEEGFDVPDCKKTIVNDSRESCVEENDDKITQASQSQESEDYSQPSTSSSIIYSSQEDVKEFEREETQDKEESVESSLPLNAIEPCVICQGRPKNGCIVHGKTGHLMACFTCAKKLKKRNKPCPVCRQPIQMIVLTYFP
SKKanGAS inh: S. pyogenes SKKanGAS growth inhibitors in kanamycin, primary screen, streptokinase expression inhibitor project, SKKanGAS strain, BacTiter-Glo luminescence | 6 h | inhibition, % at 7.5 µM | hit rate 1.3% among 300,000 | AID 1662, 2009;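 active = mean replicate score, as percent of positive control median, at least 50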;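 note: strain carries kanamycin resistance gene driven by streptokinase promoter and grows in 40 µg/ml kanamycin; loss of luminescence reflects streptokinase promoter inhibition or plain growth inhibition; 0% = median of DMSO wells and 100% = positive control at its reference dose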
Mdm2-MdmX conf: Mdm2-MdmX complex disruptors, retested hits, confirmation, luminescence, single concentration | shares compounds with Mdm2-MdmX inh | Mdm2-MdmX binding, luminescent assay | inhibition, % at 8 µM | hit rate 55% among 10,000 | AID 489028, 2010; in the data active = inhibition above about 40%
Full FLuc ctr: full-length luciferase signal inhibition, confirmation, counter-screen for Mdm2/MdmX interaction inhibitor project, cell-based, single concentration, SaOS-2; shares compounds with Mdm2-MdmX inh; SaOS-2 full-length luciferase counterscreen, luminescence; inhibition, % at 8 µM; hit rate 77% among 6,200; AID 504607, 2011;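 active = mean inhibition at 8 µM reaching about 37%, which flags the compound as non-specific, limit read from the data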;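 note: p53-null SaOS-2 cells with luciferase driven by a doxycycline-inducible promoter; compound on cells about two nights before reading with doxycycline added after day one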
An asterisk follows results filed as active; / = no result shown.

SMILES	Beta cell apopt	UPR CHOP act	XBP1 UPR activ	CSC inhib	Mdm2-MdmX inh	SKKanGAS inh	Mdm2-MdmX conf	Full FLuc ctr
CC1CCCCN1CCNC(=O)c1ccc2c(=O)n(Cc3ccc(Cl)cc3)c(=S)[nH]c2c1 (stereo unspecified)	5	6	0	-12	78*	38	32	/
COc1cc(CC(NC(C)=O)C(=O)NC2CCN(C(=O)Nc3ccc(C)cc3)CC2)cc(OC)c1 (stereo unspecified)	-14	0	3	-15	7	6	/	/
CN(C)c1ncc(CN2CCC(C(=O)Nc3ccc(-n4cccn4)cc3)CC2)s1	4	1	-3	-10	8	-2	/	/
COc1ccc(CNC(=O)c2c(C)oc3c2C(=O)c2ccccc2C3=O)cc1	109*	7	3	100*	81*	87*	84*	54*
CC(OC(=O)C1CC1C)C(=O)Nc1ccc(Cl)cn1 (stereo unspecified)	/	1	1	/	-18	/	/	/
Cc1oc(-c2ccc(Cl)cc2)cc1C(=O)NC1CCN(Cc2ccccc2)CC1	/	6	-4	14	60*	0	28	/
Cc1csc(CNc2ncnc3ccc(-c4ccoc4)cc23)c1	-12	-1	2	-5	76*	/	74*	54*
O=C(NC(=S)Nc1nc2c(s1)CSc1ccccc1-2)c1ccccc1	17	0	12	-6	68*	38	8	/
Nc1c(S(=O)(=O)c2cccs2)c2nc3ccccc3nc2n1/N=C/c1cccc(O)c1	14	18	9	97*	79*	72*	56*	86*
CCOC(=O)CSC1=NC(=O)/C(=C/c2ccc(OC)cc2)S1	-19	21	10	73	76*	1	53*	32
S=c1[nH]nc(COc2ccccc2)n1/N=C/C=C/c1ccccc1	-1	0	-3	-8	-5	-12	/	/
O=C1CN(C(=O)c2ccc(Cl)c(S(=O)(=O)N3CCc4ccccc43)c2)c2ccccc2N1	11	-1	-3	36	86*	10	78*	64*
O=C(NNC(=O)c1cc(Br)ccc1Cl)c1csc(N2CCOCC2)n1	-1	4	-3	4	-15	-6	/	/
CCCCNc1c(-c2ccc(OC)c(SC3CCCCC3)c2)nc2ccc(Cl)cn12	34	1	-1	37	23	/	/	/
Cn1c(=O)c2c(SCC(=O)N3CCOCC3)nc(-c3ccccc3Cl)nc2n(C)c1=O	-1	1	-3	4	-7	11	/	/
CCOc1ccc(/C=N/NC(=O)c2c(-c3ccccc3)noc2C)cc1	-5	1	-3	-10	15	-3	/	/
COc1ccc(C(=O)NC(C)CCCC(C)(C)O)cc1OC1CCN(C(C)=O)CC1 (stereo unspecified)	/	2	-4	/	15	0	/	/
CCCCOc1ccc(Br)cc1/C(C)=N/NC1=NCCN1	56	2	11	-12	89*	-12	64*	39*
CCCC[C@@H](CNC)NC[C@H](NCCCCC1CCCCC1)C(C)C	/	6	25	-25	98*	9	43*	65*
Cc1ccc(CNC(=O)/C=C/c2ccccc2Cl)cc1	-8	0	-1	0	-17	11	/	/
CC(=O)Nc1ccc(CNc2ncnc3ccc(-c4c(C)noc4C)cc23)cc1	-38	-1	0	16	88*	/	68*	49*
CCOC(=O)c1sc(NC(=O)CSc2nc(-c3ccco3)cc(C(F)(F)F)n2)c(C(=O)OC)c1C	-6	1	-2	14	73*	9	29	17
COc1ccc(-c2oc3ccccc3c(=O)c2OC(C)=O)cc1	3	3	5	27	73*	16	83*	51*
COc1cc(OC)c(/C=C2\SC(=O)N(CC(=O)Nc3ccccc3F)C2=O)c(OC)c1	1	4	-8	-2	57*	0	34	73*
Cc1cc(C)c(C#N)c(SCC(=O)N2CCN(Cc3ccccc3)CC2)n1	-3	-4	-3	-11	6	1	/	/
SMILES	Beta cell apopt	UPR CHOP act	XBP1 UPR activ	CSC inhib	Mdm2-MdmX inh	SKKanGAS inh	Mdm2-MdmX conf	Full FLuc ctr
O=C(COC(=O)c1ccc(Br)c(S(=O)(=O)N2CCOCC2)c1)NC1CC1	-4	1	1	-10	7	/	/	/
COC(=O)C1=C(C(=O)OC)[C@@H]2N(C)c3ccccc3[C@@]23C[C@@H](C(=O)OC)N(C(=O)c2cccs2)C3=N1	-7	1	0	0	24	0	/	/
CCCCN(CCCC)c1nc(-c2ccncc2)nc2ccccc12	/	0	-3	101*	56*	97*	39	/
Cc1cccc(OCCCC(=O)NNC(=O)c2ccccn2)c1	6	-2	-1	/	64*	/	52*	41*
N=c1c(C(=O)NC2CCCCC2)cc2c(=O)n3ccccc3nc2n1CCc1ccccc1	9	7	10	-4	94*	0	97*	17
COc1ccc(NC(=O)c2ccc(Cl)c(S(=O)(=O)NCC3CCCO3)c2)c(OC)c1 (stereo unspecified)	2	1	-5	-7	20	-5	/	/
COc1ccc(OC)c(S(=O)(=O)NC(N)=NCCc2ccccc2)c1	-5	-1	-3	-2	1	-5	/	/
O=C1CC(c2ccco2)CC2=C1C1c3ccccc3C(=O)N1c1ccccc1N2 (stereo unspecified)	-16	-5	7	28	68*	11	27	/
CSc1ccc(CCNC(=O)CCc2nnc3ccc(N4CCC5(CC4)OCCO5)nn23)cc1	5	0	-4	8	21	0	/	/
O=c1[nH][nH]c(-c2ccccc2O)c1C(C[N+](=O)[O-])c1ccc(Br)cc1 (stereo unspecified)	3	17	3	59	54*	2	23	/
